Test results published in ChEMBL document CHEMBL1136168, “Novel 3-O-acyl mesquitol analogues as free-radical scavengers and enzyme inhibitors: synthesis, biological evaluation and structure-activity relationship” (Bioorg Med Chem Lett, 2003).

Columns and labels:
[1] = Free radical scavenging assessed as DPPH color reduction
Method in brief: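 DMSO sample mixed in microplate with 0.1 M Tris-HCl pH 7.4 and 0.5 mM DPPH in absolute ethanol. Incubated 20 min in the dark, A517 read. Scavenging taken as % decolorization versus solvent control. SC50 by linear regression from at least five concentrations in triplicate.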

[2] = Inhibition of yeast Alpha-glucosidase; parameters: species or system Saccharomyces cerevisiae
Method in brief: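 Yeast α-glucosidase (0.74 u/mL) in 100 mM phosphate pH 7.0 with BSA and 0.20% sodium azide. DMSO sample incubated with enzyme 5 min, A405 zero read. Substrate added, 10 min at 26–28 °C, A405 re-read; increase used for % inhibition. Triplicates; IC50 by linear regression.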

[3] = target: T1, Xanthine dehydrogenase/oxidase (Homo sapiens, UniProt P47989); assay: Inhibitory concentration against Xanthine oxidase; Not active at 50 ug/mL concentration; format: single protein
T1 sequence (P47989 whole entry): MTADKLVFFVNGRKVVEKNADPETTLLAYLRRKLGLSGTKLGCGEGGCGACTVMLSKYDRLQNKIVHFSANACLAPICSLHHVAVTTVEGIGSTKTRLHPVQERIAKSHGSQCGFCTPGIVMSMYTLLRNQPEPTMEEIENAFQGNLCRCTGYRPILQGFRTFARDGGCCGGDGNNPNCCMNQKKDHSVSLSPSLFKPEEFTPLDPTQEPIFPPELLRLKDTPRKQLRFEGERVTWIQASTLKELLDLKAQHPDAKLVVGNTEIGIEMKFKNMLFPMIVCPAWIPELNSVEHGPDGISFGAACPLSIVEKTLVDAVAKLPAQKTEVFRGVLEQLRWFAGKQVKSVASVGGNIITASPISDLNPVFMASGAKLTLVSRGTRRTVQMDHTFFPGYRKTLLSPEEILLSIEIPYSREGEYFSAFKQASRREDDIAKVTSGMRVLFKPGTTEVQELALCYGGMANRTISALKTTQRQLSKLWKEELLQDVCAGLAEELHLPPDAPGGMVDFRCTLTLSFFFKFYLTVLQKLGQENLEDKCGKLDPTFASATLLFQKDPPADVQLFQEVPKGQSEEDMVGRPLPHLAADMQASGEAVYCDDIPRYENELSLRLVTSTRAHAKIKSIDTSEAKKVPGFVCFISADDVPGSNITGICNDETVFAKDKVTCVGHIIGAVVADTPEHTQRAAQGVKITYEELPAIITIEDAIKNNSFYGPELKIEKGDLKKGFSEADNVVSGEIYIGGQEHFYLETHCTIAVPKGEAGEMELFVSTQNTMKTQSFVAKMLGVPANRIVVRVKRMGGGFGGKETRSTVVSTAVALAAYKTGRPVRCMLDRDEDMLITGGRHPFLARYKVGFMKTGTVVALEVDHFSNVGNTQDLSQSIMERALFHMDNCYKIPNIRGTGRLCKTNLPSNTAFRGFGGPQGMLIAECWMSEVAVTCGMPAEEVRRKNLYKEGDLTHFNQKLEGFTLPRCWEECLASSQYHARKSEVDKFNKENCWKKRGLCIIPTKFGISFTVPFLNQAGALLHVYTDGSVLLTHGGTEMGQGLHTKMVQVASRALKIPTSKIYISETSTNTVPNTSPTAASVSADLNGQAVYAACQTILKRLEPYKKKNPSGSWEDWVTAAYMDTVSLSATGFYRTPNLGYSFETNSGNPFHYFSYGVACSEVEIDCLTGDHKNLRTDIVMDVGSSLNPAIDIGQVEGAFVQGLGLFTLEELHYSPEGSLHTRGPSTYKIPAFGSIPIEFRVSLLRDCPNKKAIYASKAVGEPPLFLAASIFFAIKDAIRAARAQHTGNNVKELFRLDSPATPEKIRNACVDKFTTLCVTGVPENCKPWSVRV
Method in brief: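 DMSO sample preincubated 15 min with xanthine oxidase (1 u/mL stock) in […] phosphate buffer pH 7.5. Started with 0.15 mM xanthine, run 30 min at 29 °C, stopped with 1 N HCl, A290 read. Compound blanks had HCl added before enzyme. Triplicates; % inhibition versus solvent control; IC50 by linear regression.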

[4] = Free radical scavenging assessed as ABTS (2,2'-azinobis-(3-ethyl benz) thiazoline-6-sulfonic acid) color change
Method in brief: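 ABTS radical cation made by reacting 7 mM ABTS diammonium salt with 2.45 mM potassium persulfate overnight in the dark at room temp, then diluted in PBS pH 7.4 to A734 about 0.70. Sample added to diluted ABTS, A734 read within 1 min. Triplicates with blanks and controls. SC50 by linear regression from at least five concentrations.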

[5] = target: T1, Xanthine dehydrogenase/oxidase; assay: Inhibition of Xanthine oxidase; format: single protein
Method in brief: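 DMSO sample preincubated 15 min with xanthine oxidase (1 u/mL stock) in […] phosphate buffer pH 7.5. Started with 0.15 mM xanthine, run 30 min at 29 °C, stopped with 1 N HCl, A290 read. Triplicates; % inhibition versus solvent control; IC50 by linear regression.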

SMILES	SC50 [1] [µM]	IC50 [2] [µM]	IC50 [3]	SC50 [4] [µM]	IC50 [5] [µM]
Oc1cc(O)c2c(c1)O[C@H](c1ccc(O)c(O)c1)[C@H](O)C2 [(-)-EPICATECHIN]	13.5	178	Not Active	–	–
Oc1ccc([C@@H]2Oc3c(ccc(O)c3O)C[C@H]2O)cc1O	6.72	82.3	Not Active	14.6	–
Cc1c(C)c2c(c(C)c1O)CCC(C)(C(=O)O)O2 (stereo unspecified)	15.9	–	–	1.82	–
CCCC(=O)O[C@@H]1Cc2ccc(O)c(O)c2O[C@H]1c1ccc(O)c(O)c1	8.89	46.2	–	14.1	139
CCCCCCCCCC(=O)O[C@@H]1Cc2ccc(O)c(O)c2O[C@H]1c1ccc(O)c(O)c1	6.07	13.5	–	17.5	112
CCCCCC(=O)O[C@@H]1Cc2ccc(O)c(O)c2O[C@H]1c1ccc(O)c(O)c1	6.68	49.3	–	14.4	129
O=C(O[C@@H]1Cc2ccc(O)c(O)c2O[C@H]1c1ccc(O)c(O)c1)c1ccccc1	11.5	77.8	Not Active	–	–
CC(=O)O[C@@H]1Cc2ccc(O)c(O)c2O[C@H]1c1ccc(O)c(O)c1	7.15	46.3	–	13	150
COc1ccc(C(=O)O[C@@H]2Cc3ccc(O)c(O)c3O[C@H]2c2ccc(O)c(O)c2)cc1	6.72	67.3	Not Active	–	–
O=C(O[C@@H]1Cc2ccc(O)c(O)c2O[C@H]1c1ccc(O)c(O)c1)c1ccccc1Cl	7.97	43.3	Not Active	–	–
CC(C)(Sc1cc(C(C)(C)C)c(O)c(C(C)(C)C)c1)Sc1cc(C(C)(C)C)c(O)c(C(C)(C)C)c1	21.7	–	–	–	–
CCCCCCCCCCCCCC(=O)O[C@@H]1Cc2ccc(O)c(O)c2O[C@H]1c1ccc(O)c(O)c1	7.51	12.6	–	11.3	102
CCCCCCCCCCCCCCCC(=O)O[C@@H]1Cc2ccc(O)c(O)c2O[C@H]1c1ccc(O)c(O)c1	5.17	9.56	–	10.1	94.7
O=C(O[C@@H]1Cc2ccc(O)c(O)c2O[C@H]1c1ccc(O)c(O)c1)c1ccc(F)cc1	8.99	32.8	Not Active	–	–
CCCCCCCCCCCCCCCCCC(=O)O[C@@H]1Cc2ccc(O)c(O)c2O[C@H]1c1ccc(O)c(O)c1	9.43	54.5	–	17.8	156
OC[C@H]1NC[C@H](O)[C@@H](O)[C@@H]1O [DUVOGLUSTAT]	–	50	–	–	–
